ChEMBL document CHEMBL3085645, “Design, synthesis and biological evaluation of phosphorodiamidate prodrugs of antiviral and anticancer nucleosides” (Eur J Med Chem, 2013)

How the values were obtained:
[1] = test system: Human immunodeficiency virus 2; test: Antiviral activity against HIV2 ROD infected in human CEM cells assessed as virus-induced giant cell formation after 4 days by microscopic analysis; assay type: functional, organism-based; settings: Human immunodeficiency virus 2, ISOLATE ROD, CCRF-CEM, 96 h
Method in brief: (§1)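 CEM cells (∼3 × 10^5 cells/cm3) infected with 100 CCID50/mL of HIV-1(IIIB) or HIV-2(ROD), seeded into wells with compound dilutions. Giant cell formation examined microscopically after 4 days at 37 °C.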

[2] = test system: Human immunodeficiency virus 1; test: Antiviral activity against HIV1 3B infected in human CEM cells assessed as virus-induced giant cell formation after 4 days by microscopic analysis; assay type: functional, organism-based; settings: Human immunodeficiency virus 1, 3B, CCRF-CEM, 96 h; method in brief: as §1
[3] = test system: CCRF-CEM; test: Cytotoxicity against human CEM cells; assay type: cell-based
[4] = test system: HeLa; test: Cytostatic activity against thymidine kinase-deficient human HeLa cells assessed as growth inhibition after 3 days by particle counting analysis; assay type: functional, cell-based; settings: 72 h
Method in brief: (§2)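 Tumor cells seeded and exposed to a range of compound concentrations. Cell number counted with a particle counter after 2 days (L1210, L1210/TK) or 3 days (CEM, CEM/TK, HeLa, HeLa TK, Caco-2, Colo-320).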

[5] = test system: L1210; test: Cytostatic activity against thymidine kinase-deficient mouse L1210 cells assessed as growth inhibition after 2 days by particle counting analysis; assay type: functional, cell-based; settings: L1210, 48 h; method in brief: as §2
[6] = test system: Caco-2; test: Cytostatic activity against human Caco2 cells assessed as growth inhibition after 3 days by particle counting analysis; assay type: functional, cell-based; settings: Caco-2, 72 h; method in brief: as §2
[7] = test system: CCRF-CEM; test: Cytostatic activity against thymidine kinase-deficient human CEM cells assessed as growth inhibition after 3 days by particle counting analysis; assay type: functional, cell-based; settings: 72 h; method in brief: as §2
[8] = test system: COLO 320; test: Cytostatic activity against human COLO320 cells assessed as growth inhibition after 3 days by particle counting analysis; assay type: functional, cell-based; settings: COLO 320, 72 h; method in brief: as §2
[9] = test system: CCRF-CEM; test: Cytostatic activity against human CEM cells assessed as growth inhibition after 3 days by particle counting analysis; assay type: functional, cell-based; settings: 72 h; method in brief: as §2
[10] = test system: L1210; test: Cytostatic activity against mouse L1210 cells assessed as growth inhibition after 2 days by particle counting analysis; assay type: functional, cell-based; settings: L1210, 48 h; method in brief: as §2
[11] = test system: HeLa; test: Cytostatic activity against human HeLa cells assessed as growth inhibition after 3 days by particle counting analysis; assay type: functional, cell-based; settings: 72 h; method in brief: as §2
[12] = test system: Huh-7; test: Cytotoxicity against human HuH7 cells; assay type: cell-based
[13] = test system: Hepatitis C virus; test: Antiviral activity against Hepatitis C virus genotype 1b infected in human HuH7 cells assessed as inhibition of viral replication; assay type: functional, organism-based, Hepacivirus hominis; settings: Huh-7, read-out: EC50
[14] = test system: Human immunodeficiency virus 1; test: Antiviral activity against HIV1 infected in human MT4 cells assessed as p24 production after 3 days; settings: Human immunodeficiency virus 1, MT4, 72 h
[15] = test system: Human alphaherpesvirus 1; test: Antiviral activity against acyclovir-resistant thymidine kinase-deficient Herpes simplex virus 1 KOS infected in HEL cells assessed as inhibition of virus-induced cytopathicity; assay type: functional, organism-based; settings: Human alphaherpesvirus 1, KOS
[16] = test system: MT4; test: Cytotoxicity against human MT4 cells assessed as cell viability by propidium iodide staining-based cell counting analysis
Method in brief: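 MT-4 cultures, untreated or treated, were counted on an automated cell counter. Total and dead cells were enumerated by propidium iodide-based assay.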

[17] = test system: Human alphaherpesvirus 1; test: Antiviral activity against Herpes simplex virus 1 KOS infected in HEL cells assessed as inhibition of virus-induced cytopathicity; assay type: functional, organism-based; settings: Human alphaherpesvirus 1, KOS
[18] = test system: Felid alphaherpesvirus 1; test: Antiviral activity against Feline herpesvirus infected in cat CRFK cells assessed as inhibition of virus-induced cytopathicity; assay type: functional, organism-based; settings: Felid alphaherpesvirus 1, CRFK
[19] = Cytotoxicity against HEL cells; assay type: cell-based; settings: human
[20] = test system: Human alphaherpesvirus 2; test: Antiviral activity against Herpes simplex virus 2 G infected in HEL cells assessed as inhibition of virus-induced cytopathicity; assay type: functional, organism-based; settings: Human alphaherpesvirus 2, strain G

With `Cc1cn([C@H]2C[C@H](N=[N+]=[N-])[C@@H](CO)O2)c(=O)[nH]c1=O` [ZIDOVUDINE] as the molecule, how does the EC50 [1] read?
Its EC50 is 0.067 µM.

And the EC50 [2]?
The EC50 was 0.012 µM.

And the CC50 [3]?
Its CC50 is > 250 µM.

With `CC(=O)Nc1ccn([C@H]2CS[C@@H](CO)O2)c(=O)n1` as the molecule, how does the IC50 [4] read?
The IC50 was > 250 µM.

What about the IC50 [5] of the same molecule?
The IC50 was > 250 µM.

What about the IC50 [6] of the same molecule?
The IC50 was > 250 µM.

What about the IC50 [7] of the same molecule?
Its IC50 is > 250 µM.

And the IC50 [8]?
Its IC50 is ≥ 250 µM.

What about the IC50 [9] of the same molecule?
The IC50 was > 250 µM.

And the IC50 [10]?
The IC50 was > 250 µM.

And the IC50 [11]?
The IC50 was 242 µM.

For `C[C@H](NP(=O)(N[C@@H](C)C(=O)OCc1ccccc1)OC[C@@]1(N=[N+]=[N-])O[C@@H](n2ccc(N)nc2=O)[C@H](O)[C@@H]1O)C(=O)OCc1ccccc1`, which CC50 ([12]; human, huh-7, read-out: CC50) is on record?
The CC50 was > 100 µM.

What about the EC50 [13] of the same molecule?
The EC50 was > 40 µM.

With `C[C@H](NP(=O)(N[C@@H](C)C(=O)OCC(C)(C)C)OC[C@@]1(N=[N+]=[N-])O[C@@H](n2ccc(N)nc2=O)[C@H](O)[C@@H]1O)C(=O)OCC(C)(C)C` as the molecule, how does the CC50 ([12]; human, huh-7, read-out: CC50) read?
The CC50 was 72 µM.

What about the EC50 [13] of the same molecule?
The EC50 was > 40 µM.

Which CC50 ([12]; human, huh-7, read-out: CC50) does the source give for `CCOc1nc(N)nc2c1ncn2[C@@H]1O[C@H](COP(=O)(N[C@H](C)C(=O)OCC(C)(C)C)N[C@H](C)C(=O)OCC(C)(C)C)[C@@H](O)[C@@]1(C)F` here?
Its CC50 is > 100 µM.

What about the EC50 [13] of the same molecule?
Its EC50 is 0.23 µM.

Which EC50 [14] does the source give for `Nc1nc2c(ncn2COCCO)c(=O)[nH]1` [ACYCLOVIR] here?
Its EC50 is > 250 µM.

And the EC50 [15]?
Its EC50 is 23 µM.

What about the CC50 [16] of the same molecule?
The CC50 was > 250 µM.

And the EC50 [17]?
Its EC50 is 0.23 µM.

And the EC50 [18]?
The EC50 was > 100 µM.

What about the MCC [19] of the same molecule?
Its MCC is > 100 µM.

With `Cc1cn([C@H]2C[C@H](N=[N+]=[N-])[C@@H](COP(=O)(N[C@@H](C)C(=O)OCC(C)(C)C)N[C@@H](C)C(=O)OCC(C)(C)C)O2)c(=O)[nH]c1=O` as the molecule, how does the EC50 [1] read?
Its EC50 is 0.013 µM.

And the EC50 [2]?
Its EC50 is 0.0083 µM.

And the CC50 [3]?
Its CC50 is 75 µM.

For `C[C@H](NP(=O)(N[C@@H](C)C(=O)OCc1ccccc1)OC[C@H]1O[C@@H](n2cnc(C(N)=O)c2N)[C@H](O)[C@@H]1O)C(=O)OCc1ccccc1`, which IC50 [4] is on record?
The IC50 was > 250 µM.

What about the IC50 [9] of the same molecule?
The IC50 was > 250 µM.

And the EC50 [20]?
Its EC50 is > 100 µM.

And the EC50 [15]?
The EC50 was > 100 µM.

And the IC50 [10]?
The IC50 was > 250 µM.

And the IC50 [11]?
Its IC50 is > 250 µM.

What about the EC50 [17] of the same molecule?
The EC50 was > 100 µM.

And the EC50 [18]?
Its EC50 is > 100 µM.

And the MCC [19]?
Its MCC is > 100 µM.

Which results are given for `Cc1cn([C@H]2C=C[C@@H](COP(=O)(N[C@@H](C)C(=O)OCc3ccccc3)N[C@@H](C)C(=O)OCc3ccccc3)O2)c(=O)[nH]c1=O`?
IC50 [4]: 29 µM; IC50 [5]: 7.4 µM; IC50 [6]: 241 µM; EC50 [1]: 0.096 µM; IC50 [7]: 46 µM; IC50 [8]: 133 µM; IC50 [9]: 92 µM; EC50 [2]: 0.14 µM; IC50 [10]: 8.9 µM; IC50 [11]: 116 µM

With `CCOc1nc(N)nc2c1ncn2[C@@H]1O[C@H](COP(=O)(N[C@@H](C)C(=O)OCC(C)(C)C)N[C@@H](C)C(=O)OCC(C)(C)C)[C@@H](O)[C@@]1(C)F` as the molecule, how does the CC50 ([12]; human, huh-7, read-out: CC50) read?
The CC50 was 73 µM.

And the EC50 [13]?
Its EC50 is 0.05 µM.

For `CC(=O)Nc1ccn([C@H]2CS[C@@H](COP(=O)(N[C@@H](C)C(=O)OCc3ccccc3)N[C@@H](C)C(=O)OCc3ccccc3)O2)c(=O)n1`, which IC50 [6] is on record?
The IC50 was ≥ 250 µM.

What about the IC50 [8] of the same molecule?
Its IC50 is > 250 µM.

What about the IC50 [9] of the same molecule?
Its IC50 is 120 µM.

What about the IC50 [11] of the same molecule?
Its IC50 is 155 µM.

What does the source list for `Cc1cn([C@H]2C=C[C@@H](COP(=O)(N[C@@H](C)C(=O)OCC(C)(C)C)N[C@@H](C)C(=O)OCC(C)(C)C)O2)c(=O)[nH]c1=O`?
IC50 [4]: 53 µM; IC50 [5]: 23 µM; IC50 [6]: 174 µM; EC50 [1]: 0.14 µM; IC50 [7]: 37 µM; IC50 [8]: 30 µM; IC50 [9]: 96 µM; EC50 [2]: 0.09 µM; IC50 [10]: 47 µM; IC50 [11]: 110 µM

For `C[C@H](NP(=O)(N[C@@H](C)C(=O)OCC(C)(C)C)OC[C@@]1(N=[N+]=[N-])O[C@@H](n2ccc(=O)[nH]c2=O)[C@H](O)[C@@H]1O)C(=O)OCC(C)(C)C`, which CC50 ([12]; human, huh-7, read-out: CC50) is on record?
The CC50 was > 100 µM.

What about the EC50 [13] of the same molecule?
The EC50 was 22 µM.

Which results are given for `C[C@H](NP(=O)(N[C@@H](C)C(=O)OCc1ccccc1)OC[C@H]1O[C@@H](n2cnc(C(N)=O)n2)[C@H](O)[C@@H]1O)C(=O)OCc1ccccc1`?
CC50 ([12]; Homo sapiens, Huh-7, read-out: EC50 (the source's name)): > 100 µM; EC50 [13]: > 100 µM

For `NC(=O)c1ncn([C@@H]2O[C@H](CO)[C@@H](O)[C@H]2O)c1N` [ACADESINE], which IC50 [4] is on record?
Its IC50 is ≥ 250 µM.

What about the IC50 [9] of the same molecule?
Its IC50 is 210 µM.

What about the EC50 [20] of the same molecule?
The EC50 was > 100 µM.

And the EC50 [15]?
The EC50 was > 100 µM.

And the IC50 [10]?
The IC50 was ≥ 250 µM.

And the IC50 [11]?
The IC50 was 165 µM.

What about the EC50 [17] of the same molecule?
Its EC50 is > 100 µM.

And the EC50 [18]?
Its EC50 is > 100 µM.

What about the MCC [19] of the same molecule?
The MCC was > 100 µM.
